The IC50 is the concentration at which inhibition is half-maximal.

For test [1], the system named is K562. Briefly: Cytotoxicity against human K562 cells after 24 hrs by MTT assay. The note with it: K562, 24 h. The class given is functional, cell-based.
Test [2] concerns MCF7. Put plainly: Cytotoxicity against human MCF7 cells after 24 hrs by MTT assay. Format: functional, cell-based. As to conditions: MCF7, 24 h. A general note: Tetrazolium dyes change colour on reduction, which living cells bring about.
The test system of test [3] is MDA-MB-231. Briefly: Cytotoxicity against human MDA-MB-231 cells after 24 hrs by MTT assay. Format: functional, cell-based. As to conditions: MDA-MB-231, 24 h.
For test [4], the system named is K562. Briefly: Inhibition of NF-kappaB p65 in human K562 cells assessed as down regulation of STAT3 protein level at 10 uM after 24 hrs by Western blot analysis. The class given is cell-based. A digest of the protocol:
(§1)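 K562 cells treated 24 h with compound at 10 (micro)M; lysed in ice-cold RIPA with protease/phosphatase inhibitors, centrifuged 12,000 rpm 10 min, protein by Bradford. 30 µg per lane on 12% SDS-PAGE, PVDF transfer, blocked 2 h RT in TBST with 5% blocking powder. Primary antibody 4 °C overnight, HRP secondary 1:2000 1 h RT; chemiluminescence; β-actin loading control; untreated cells as control.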

In test [5] the test system is K562. Briefly: Induction of apoptosis in human K562 cells assessed as effect on TNFR1 protein expression at 10 uM after 24 hrs by Western blot analysis. Format: functional, cell-based. A general note: A western blot detects proteins with antibodies after separation by electrophoresis.
Test [6] relates to K562. Briefly: Antiproliferative activity against human K562 cells assessed as reduction in incorporation of BrdU into cellular DNA at 10 uM after 24 hrs. The class given is functional, cell-based. In a few lines: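 K562 cells seeded 15,000/well, grown 24 h, then labelled with BrdU 5 h at RT, then exposed to compound at final 10 (micro)M for 24 h. Detection by anti-BrdU, HRP secondary (1:2000) 30 min, TMB substrate 30 min at room temperature; optical density read at 450 nm.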

For test [7], the system named is K562. Briefly: Induction of apoptosis in human K562 cells assessed as DNA fragmentation at 10 uM after 24 hrs by TUNEL assay. Format: functional, cell-based. A digest of the protocol:
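TUNEL on K562 cells after 24 h exposure at 10 (micro)M: TdT-mediated incorporation of fluorescein-dUTP at free 3'-OH ends of fragmented DNA, run per kit maker's protocol; green-stained cells scored as TUNEL-positive; untreated cells as staining control.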

For test [8], the system named is K562. Briefly: Cell cycle arrest in human K562 cells at G1 phase assessed as decrease in cyclin D1 protein level at 10 uM after 24 hrs by Western blot analysis relative to control. Format: functional, cell-based. In a few lines:
as §1

Test [9] deals with K562. Put plainly: Cell cycle arrest in human K562 cells at G1 phase assessed as decrease in CDK4 protein level at 10 uM after 24 hrs by Western blot analysis relative to control. Format: functional, cell-based. In a few lines: as §1
The subject of test [10] is K562. Put plainly: Induction of apoptosis in human K562 cells assessed as upregulation of caspase3 protein expression at 10 uM after 24 hrs by Western blot analysis. Format: functional, cell-based. A digest of the protocol:
as §1

The subject of test [11] is K562. Briefly: Induction of apoptosis in human K562 cells assessed as upregulation of caspase7 protein expression at 10 uM after 24 hrs by Western blot analysis. The class given is functional, cell-based. A digest of the protocol:
as §1

Test [12] deals with K562. Briefly: Inhibition of NF-kappaB p65 in human K562 cells assessed as decrease of S473 phosphorylated Akt1 level at 10 uM after 24 hrs by Western blot analysis. The class given is cell-based. In a few lines: as §1
Test [13] deals with K562. Briefly: Antiproliferative activity against human K562 cells assessed as down regulation of c-myc protein expression at 10 uM after 24 hrs by Western blot analysis relative to control. Format: functional, cell-based. In a few lines: as §1
Test [14] relates to K562. Put plainly: Inhibition of NF-kappaB p65 in human K562 cells at 10 uM after 24 hrs by Western blot analysis. Format: cell-based. A digest of the protocol: as §1

Counter-ions that a name gives are not always drawn. Calls of active or inactive are those of the source. No cut-off for these calls is given here.

For `Cc1ccc(NS(=O)(=O)c2ccc(Cl)cc2)cc1Nc1nccc(-c2cccnc2)n1`, the results for the IC50 in [1], in [2] and in test [3] were 10.2 µM, 11.8 µM and 7.79 µM, respectively.

In the case of `Cc1ccc(NC(=O)c2ccc(CN3CCN(C)CC3)cc2)cc1Nc1nccc(-c2cccnc2)n1` [IMATINIB MESYLATE], the concentration for half-maximal inhibition (IC50) in [1] was 0.21 µM; in test [2], 0.83 µM; in test [3], 1.8 µM.

As to `COc1ccc(S(=O)(=O)Nc2ccc(C)c(Nc3nccc(-c4cc(OC)c(OC)c(OC)c4)n3)c2)cc1`, the IC50 in test [1] amounted to 9.12 µM; in test [2] it was 12.3 µM; in [3], 6.86 µM.

`COc1cc(-c2ccnc(Nc3cc(NS(=O)(=O)c4ccc5ccccc5c4)ccc3C)n2)cc(OC)c1OC`: the 50% inhibitory concentration (IC50) in test [1] came out at 9.81 µM; in [2], 11.6 µM; in test [3], 7.55 µM.

As for `Cc1ccc(NS(=O)(=O)c2ccc(-c3ccccc3)cc2)cc1Nc1nccc(-c2cccnc2)n1`, the IC50 in [1] is 9.49 µM; in [2], 11.9 µM; in test [3], 8 µM.

As to `COc1ccc(S(=O)(=O)Nc2ccc(C)c(Nc3nccc(-c4cc(OC)c(OC)c(OC)c4)n3)c2)cc1OC`, the outcome in [4], in test [6], in test [7], in test [8], in test [9] and in test [10] was Active. In addition, the outcome in test [11] and in [12] was Active. The IC50 in [1] was found to be 8.57 µM; in [2] it was 11.6 µM; in test [3], 7.48 µM. Besides, the outcome in [5] was inactive.

With `COc1cc(-c2ccnc(Nc3cc(NS(=O)(=O)c4ccc(-c5ccccc5)cc4)ccc3C)n2)cc(OC)c1OC`, the outcome in [4], in [13], in [6], in test [7], in test [8] and in [9] was Active. In addition, the outcome in test [10], in test [11], in test [14] and in test [12] was Active. In addition, the half-inhibitory concentration (IC50) was 5.6 µM in test [1], 9.33 µM in test [2] and 6.93 µM in test [3]. Further, the outcome in [5] was inactive.

As for `Cc1ccc(NS(=O)(=O)c2ccc3ccccc3c2)cc1Nc1nccc(-c2cccnc2)n1`, the IC50 in test [1] came out at 9.89 µM; in test [2] it was 12 µM; in [3], 8.31 µM.

On to `Cc1ccc(NS(=O)(=O)c2cnc3ccccc3c2)cc1Nc1nccc(-c2cccnc2)n1`, for which the outcome in test [4], in test [6], in [7], in test [8], in [9] and in [10] was Active. The outcome in test [11] and in [12] was Active. Further, the concentration for half-maximal inhibition (IC50) in test [1] stood at 5.88 µM; in test [2] it was 9.96 µM; in test [3], 7.31 µM. Further, the result in test [5] and in test [14] was inactive.

For the origin of these results see ChEMBL document CHEMBL1914378, “Synthesis and apoptosis inducing ability of new anilino substituted pyrimidine sulfonamides as potential anticancer agents” (Eur J Med Chem, 2011).
